# From the M2OR odorant receptor database
# What was measured:
# Conditions in all cases: stereoisomer not certain
# [1] = target: T1, UniProt Q7TRW1
# T1 sequence (whole entry): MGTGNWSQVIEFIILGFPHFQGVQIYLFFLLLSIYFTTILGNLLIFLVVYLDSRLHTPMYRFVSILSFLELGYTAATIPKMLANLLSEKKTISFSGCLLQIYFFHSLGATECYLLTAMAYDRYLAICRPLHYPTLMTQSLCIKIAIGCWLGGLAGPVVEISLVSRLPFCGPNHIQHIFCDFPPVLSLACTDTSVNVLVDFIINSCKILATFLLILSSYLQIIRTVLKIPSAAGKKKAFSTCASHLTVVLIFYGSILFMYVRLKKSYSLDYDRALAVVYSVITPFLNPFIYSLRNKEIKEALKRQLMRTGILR
# Outline: (§1)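 Values were gathered from published papers (main text and supplementary material), with extra details requested from the original authors when needed, and checked for typos and inconsistencies. Each receptor–molecule pair is called responsive (active) if the original authors judged the measured signal statistically different from baseline, and non-responsive (inactive) otherwise. Assay methods varied by source, often transient mammalian cell-line luciferase assays. Recorded details include cell line, G-protein, co-transfected protein and tags.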
# [2] = target: T2, UniProt Q7TRX0
# T2 sequence (whole entry): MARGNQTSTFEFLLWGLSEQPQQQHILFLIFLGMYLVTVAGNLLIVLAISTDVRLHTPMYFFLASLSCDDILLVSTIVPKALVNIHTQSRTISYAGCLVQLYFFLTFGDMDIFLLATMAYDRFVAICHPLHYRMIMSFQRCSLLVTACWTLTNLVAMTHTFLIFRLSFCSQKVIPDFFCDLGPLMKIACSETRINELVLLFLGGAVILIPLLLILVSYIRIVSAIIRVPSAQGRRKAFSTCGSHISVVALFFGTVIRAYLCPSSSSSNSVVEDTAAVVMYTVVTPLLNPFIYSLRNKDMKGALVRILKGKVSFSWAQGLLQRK
# Outline: as §1
# [3] = target: T3, UniProt Q8VEU7
# T3 sequence (whole entry): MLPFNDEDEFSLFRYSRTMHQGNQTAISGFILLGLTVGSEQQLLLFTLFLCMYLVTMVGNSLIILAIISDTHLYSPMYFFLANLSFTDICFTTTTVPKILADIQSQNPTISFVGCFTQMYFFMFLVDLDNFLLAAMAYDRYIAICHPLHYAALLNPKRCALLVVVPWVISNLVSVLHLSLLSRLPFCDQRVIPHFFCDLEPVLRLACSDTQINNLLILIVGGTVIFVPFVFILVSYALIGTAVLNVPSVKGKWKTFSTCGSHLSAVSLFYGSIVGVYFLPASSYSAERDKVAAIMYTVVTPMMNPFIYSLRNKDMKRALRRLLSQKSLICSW
# Outline: as §1
# [4] = target: T4, UniProt Q8VF05
# T4 sequence (whole entry): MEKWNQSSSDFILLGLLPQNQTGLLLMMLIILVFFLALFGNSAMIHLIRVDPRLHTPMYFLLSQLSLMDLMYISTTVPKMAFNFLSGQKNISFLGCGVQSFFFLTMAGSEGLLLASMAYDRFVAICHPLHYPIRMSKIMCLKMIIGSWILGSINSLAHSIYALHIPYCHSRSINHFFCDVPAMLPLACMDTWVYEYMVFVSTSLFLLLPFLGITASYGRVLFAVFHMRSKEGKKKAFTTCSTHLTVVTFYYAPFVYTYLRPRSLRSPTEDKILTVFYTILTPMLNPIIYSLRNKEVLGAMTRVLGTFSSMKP
# Outline: as §1
# [5] = target: T5, UniProt Q8VF24
# T5 sequence (whole entry): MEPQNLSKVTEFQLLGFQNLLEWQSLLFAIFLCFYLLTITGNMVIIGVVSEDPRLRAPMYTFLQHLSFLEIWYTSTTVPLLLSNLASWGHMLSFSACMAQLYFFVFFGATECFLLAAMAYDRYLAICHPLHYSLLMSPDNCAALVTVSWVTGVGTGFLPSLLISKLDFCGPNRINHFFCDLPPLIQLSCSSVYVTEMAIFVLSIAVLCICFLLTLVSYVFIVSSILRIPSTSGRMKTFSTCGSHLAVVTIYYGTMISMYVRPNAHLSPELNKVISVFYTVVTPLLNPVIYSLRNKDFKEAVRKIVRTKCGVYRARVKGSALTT
# Outline: as §1
# [6] = target: T6, UniProt Q8VF43
# T6 sequence (whole entry): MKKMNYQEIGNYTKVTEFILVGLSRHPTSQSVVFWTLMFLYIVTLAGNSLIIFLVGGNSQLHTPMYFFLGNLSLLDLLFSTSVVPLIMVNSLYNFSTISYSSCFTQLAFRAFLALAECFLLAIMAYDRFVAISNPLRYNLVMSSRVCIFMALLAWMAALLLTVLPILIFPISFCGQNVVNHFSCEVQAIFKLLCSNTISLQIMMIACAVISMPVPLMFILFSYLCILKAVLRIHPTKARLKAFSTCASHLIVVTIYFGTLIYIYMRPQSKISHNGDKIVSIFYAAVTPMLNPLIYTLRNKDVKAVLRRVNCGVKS
# Outline: as §1
# [7] = target: T7, UniProt Q8VF44
# T7 sequence (whole entry): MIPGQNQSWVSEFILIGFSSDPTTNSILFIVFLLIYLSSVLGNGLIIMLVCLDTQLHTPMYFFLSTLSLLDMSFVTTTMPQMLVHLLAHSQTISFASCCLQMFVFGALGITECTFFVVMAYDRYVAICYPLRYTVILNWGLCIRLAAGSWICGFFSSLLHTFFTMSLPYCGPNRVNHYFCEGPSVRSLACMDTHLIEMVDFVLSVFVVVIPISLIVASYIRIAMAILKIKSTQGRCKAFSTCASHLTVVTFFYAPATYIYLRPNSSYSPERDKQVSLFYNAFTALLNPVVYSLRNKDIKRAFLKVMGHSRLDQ
# Outline: as §1
# [8] = target: T8, UniProt Q8VF52
# T8 sequence (whole entry): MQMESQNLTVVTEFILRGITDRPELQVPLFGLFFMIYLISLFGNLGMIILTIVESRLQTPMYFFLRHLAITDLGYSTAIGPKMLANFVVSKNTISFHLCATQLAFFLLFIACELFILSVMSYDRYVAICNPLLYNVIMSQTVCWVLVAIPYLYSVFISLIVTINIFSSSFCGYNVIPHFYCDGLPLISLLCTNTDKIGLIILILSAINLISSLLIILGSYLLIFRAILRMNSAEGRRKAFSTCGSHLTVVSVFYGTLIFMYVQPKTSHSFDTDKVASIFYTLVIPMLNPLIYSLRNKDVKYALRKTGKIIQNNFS
# Outline: as §1
# [9] = target: T9, UniProt Q8VFG6
# T9 sequence (whole entry): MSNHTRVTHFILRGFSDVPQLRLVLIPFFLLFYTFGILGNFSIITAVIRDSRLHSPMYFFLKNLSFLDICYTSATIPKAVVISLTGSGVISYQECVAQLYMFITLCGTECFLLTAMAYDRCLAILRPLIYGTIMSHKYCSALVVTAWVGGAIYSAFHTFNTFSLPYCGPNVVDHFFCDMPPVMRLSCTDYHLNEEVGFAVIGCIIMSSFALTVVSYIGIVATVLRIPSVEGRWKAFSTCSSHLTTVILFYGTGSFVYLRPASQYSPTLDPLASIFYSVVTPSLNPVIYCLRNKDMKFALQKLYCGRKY
# Outline: as §1
# [10] = target: T10, UniProt Q8VFM8
# T10 sequence (whole entry): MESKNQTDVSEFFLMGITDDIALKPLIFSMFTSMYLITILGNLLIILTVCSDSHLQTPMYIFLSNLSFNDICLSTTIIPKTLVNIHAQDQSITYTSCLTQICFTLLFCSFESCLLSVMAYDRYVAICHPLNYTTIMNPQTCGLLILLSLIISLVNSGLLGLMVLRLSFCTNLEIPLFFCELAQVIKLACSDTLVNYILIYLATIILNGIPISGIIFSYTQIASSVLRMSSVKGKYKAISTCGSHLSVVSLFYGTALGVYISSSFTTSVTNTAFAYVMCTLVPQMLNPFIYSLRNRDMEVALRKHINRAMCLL
# Outline: as §1
# [11] = target: T11, UniProt Q7TRR8
# T11 sequence (whole entry): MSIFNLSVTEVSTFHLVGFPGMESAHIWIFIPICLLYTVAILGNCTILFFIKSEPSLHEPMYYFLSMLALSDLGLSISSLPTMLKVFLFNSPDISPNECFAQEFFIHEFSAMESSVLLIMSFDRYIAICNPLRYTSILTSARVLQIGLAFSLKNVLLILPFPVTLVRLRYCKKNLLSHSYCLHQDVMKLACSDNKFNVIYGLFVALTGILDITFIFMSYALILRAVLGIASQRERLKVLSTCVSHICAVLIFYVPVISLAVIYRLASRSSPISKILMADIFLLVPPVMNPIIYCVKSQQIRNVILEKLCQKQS
# Outline: as §1
# [12] = target: UniProt Q8VF06
# UniProt Q8VF06, sequence (Q8VF06 as listed by the source): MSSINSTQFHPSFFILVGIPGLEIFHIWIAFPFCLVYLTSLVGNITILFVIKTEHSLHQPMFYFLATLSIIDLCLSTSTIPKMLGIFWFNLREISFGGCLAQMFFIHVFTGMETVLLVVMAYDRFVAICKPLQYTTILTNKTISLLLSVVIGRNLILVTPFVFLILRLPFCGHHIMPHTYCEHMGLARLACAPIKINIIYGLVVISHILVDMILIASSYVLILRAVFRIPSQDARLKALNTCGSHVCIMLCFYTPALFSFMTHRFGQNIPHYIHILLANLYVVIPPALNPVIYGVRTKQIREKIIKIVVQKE
# Outline: as §1
# [13] = target: UniProt Q7TRR7
# UniProt Q7TRR7, sequence (Q7TRR7 as listed by the source): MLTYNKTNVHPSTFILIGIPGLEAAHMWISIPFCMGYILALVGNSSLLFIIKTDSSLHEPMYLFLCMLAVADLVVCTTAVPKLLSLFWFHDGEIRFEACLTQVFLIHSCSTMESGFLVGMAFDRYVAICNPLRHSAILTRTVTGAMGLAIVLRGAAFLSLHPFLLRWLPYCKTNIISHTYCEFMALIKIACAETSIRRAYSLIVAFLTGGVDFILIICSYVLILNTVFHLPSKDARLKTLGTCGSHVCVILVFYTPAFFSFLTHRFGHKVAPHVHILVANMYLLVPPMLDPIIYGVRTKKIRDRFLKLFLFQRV
# Outline: as §1
# [14] = target: UniProt Q7TS17
# UniProt Q7TS17, sequence (Q7TS17 as listed by the source): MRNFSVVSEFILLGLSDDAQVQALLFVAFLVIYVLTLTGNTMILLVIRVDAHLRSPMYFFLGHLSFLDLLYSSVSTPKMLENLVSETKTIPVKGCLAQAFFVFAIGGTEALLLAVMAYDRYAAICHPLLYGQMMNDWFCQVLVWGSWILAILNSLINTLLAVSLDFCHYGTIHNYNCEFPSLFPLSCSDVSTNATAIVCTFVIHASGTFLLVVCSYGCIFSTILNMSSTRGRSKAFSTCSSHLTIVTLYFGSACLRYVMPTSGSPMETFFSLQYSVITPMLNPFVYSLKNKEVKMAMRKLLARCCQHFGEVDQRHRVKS
# Outline: as §1
# [15] = target: UniProt Q7TS37
# UniProt Q7TS37, sequence (Q7TS37 as listed by the source): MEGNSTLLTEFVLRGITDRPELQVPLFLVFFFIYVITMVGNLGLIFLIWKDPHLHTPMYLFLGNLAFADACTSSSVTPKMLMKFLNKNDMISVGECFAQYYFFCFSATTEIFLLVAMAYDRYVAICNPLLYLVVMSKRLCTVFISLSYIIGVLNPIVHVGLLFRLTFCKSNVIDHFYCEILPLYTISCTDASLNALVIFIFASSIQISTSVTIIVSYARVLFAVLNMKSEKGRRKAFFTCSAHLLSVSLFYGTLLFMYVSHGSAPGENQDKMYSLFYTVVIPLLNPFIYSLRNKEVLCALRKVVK
# Outline: as §1
# [16] = target: UniProt Q7TS40
# UniProt Q7TS40, sequence (Q7TS40 as listed by the source): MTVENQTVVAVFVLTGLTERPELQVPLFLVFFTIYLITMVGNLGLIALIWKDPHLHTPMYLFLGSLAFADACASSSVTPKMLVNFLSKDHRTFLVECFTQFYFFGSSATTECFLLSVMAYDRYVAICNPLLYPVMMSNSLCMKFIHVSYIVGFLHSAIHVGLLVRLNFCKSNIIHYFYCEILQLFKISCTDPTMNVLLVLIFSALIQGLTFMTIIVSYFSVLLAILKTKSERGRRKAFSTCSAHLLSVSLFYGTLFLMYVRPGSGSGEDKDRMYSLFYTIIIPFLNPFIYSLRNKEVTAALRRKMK
# Outline: as §1
# [17] = target: UniProt Q8VF73
# UniProt Q8VF73, sequence (Q8VF73 as listed by the source): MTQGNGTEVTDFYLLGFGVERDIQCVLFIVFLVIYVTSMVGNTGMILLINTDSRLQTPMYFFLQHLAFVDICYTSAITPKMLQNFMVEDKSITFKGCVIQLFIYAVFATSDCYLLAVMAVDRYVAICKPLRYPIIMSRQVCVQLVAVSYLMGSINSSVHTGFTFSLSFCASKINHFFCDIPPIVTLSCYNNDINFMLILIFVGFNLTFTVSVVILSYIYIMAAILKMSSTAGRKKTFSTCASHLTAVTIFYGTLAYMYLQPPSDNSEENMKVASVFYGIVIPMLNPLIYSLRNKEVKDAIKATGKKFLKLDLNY
# Outline: as §1
# [18] = target: UniProt Q8VFB8
# UniProt Q8VFB8, sequence (Q8VFB8 as listed by the source): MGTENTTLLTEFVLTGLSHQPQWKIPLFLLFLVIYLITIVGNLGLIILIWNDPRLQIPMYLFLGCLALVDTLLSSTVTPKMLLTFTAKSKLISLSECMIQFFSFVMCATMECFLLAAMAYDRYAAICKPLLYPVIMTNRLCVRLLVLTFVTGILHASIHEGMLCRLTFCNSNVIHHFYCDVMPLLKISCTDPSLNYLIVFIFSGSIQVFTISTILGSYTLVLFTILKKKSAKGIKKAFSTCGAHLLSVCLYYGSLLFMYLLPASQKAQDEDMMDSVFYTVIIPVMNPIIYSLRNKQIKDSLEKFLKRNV
# Outline: as §1
structure (smiles),measurement,setting,value
O=C1Cc2ccccc2O1,odorant receptor agonist call,[1],inactive
same,odorant receptor agonist call,[2],inactive
same,odorant receptor agonist call,[3],inactive
same,odorant receptor agonist call,[4],inactive
same,odorant receptor agonist call,[5],inactive
same,odorant receptor agonist call,[6],inactive
same,odorant receptor agonist call,[7],active
same,odorant receptor agonist call,[8],inactive
same,odorant receptor agonist call,[9],inactive
same,odorant receptor agonist call,[10],inactive
CCCCCCCCCO,odorant receptor agonist call,[11],inactive
same,odorant receptor agonist call,[1],inactive
same,odorant receptor agonist call,[2],inactive
same,odorant receptor agonist call,[3],inactive
same,odorant receptor agonist call,[4],inactive
same,odorant receptor agonist call,[12],inactive
same,odorant receptor agonist call,[5],inactive
same,odorant receptor agonist call,[6],inactive
same,odorant receptor agonist call,[7],inactive
same,odorant receptor agonist call,[8],inactive
same,odorant receptor agonist call,[9],inactive
same,odorant receptor agonist call,[10],inactive
CCCCCCCCC(=O)O,odorant receptor agonist call,[13],inactive
same,odorant receptor agonist call,[11],active
same,odorant receptor agonist call,[1],inactive
same,odorant receptor agonist call,[2],inactive
same,odorant receptor agonist call,[3],inactive
same,odorant receptor agonist call,[4],inactive
same,odorant receptor agonist call,[12],active
same,odorant receptor agonist call,[5],inactive
same,odorant receptor agonist call,[6],inactive
same,odorant receptor agonist call,[7],inactive
same,odorant receptor agonist call,[8],inactive
same,odorant receptor agonist call,[9],inactive
same,odorant receptor agonist call,[10],inactive
CCC=CCCC=CC=O,odorant receptor agonist call,[2],inactive
same,odorant receptor agonist call,[6],inactive
same,odorant receptor agonist call,[8],inactive
same,odorant receptor agonist call,[10],inactive
COc1ccccc1,odorant receptor agonist call,[2],inactive
same,odorant receptor agonist call,[6],inactive
same,odorant receptor agonist call,[8],inactive
same,odorant receptor agonist call,[10],inactive
CSSSC,odorant receptor agonist call,[2],inactive
same,odorant receptor agonist call,[6],inactive
same,odorant receptor agonist call,[8],inactive
same,odorant receptor agonist call,[10],inactive
O=c1ccc2ccccc2o1,odorant receptor agonist call,[1],inactive
same,odorant receptor agonist call,[14],active
same,odorant receptor agonist call,[15],active
same,odorant receptor agonist call,[16],inactive
same,odorant receptor agonist call,[3],inactive
same,odorant receptor agonist call,[4],inactive
same,odorant receptor agonist call,[5],inactive
same,odorant receptor agonist call,[7],active
same,odorant receptor agonist call,[8],active
same,odorant receptor agonist call,[17],active
same,odorant receptor agonist call,[18],inactive
same,odorant receptor agonist call,[9],inactive
CCC(C(=O)O)c1ccccc1 (centres undefined),odorant receptor agonist call,[1],inactive
same,odorant receptor agonist call,[3],inactive
same,odorant receptor agonist call,[4],inactive
same,odorant receptor agonist call,[5],inactive
same,odorant receptor agonist call,[7],inactive
same,odorant receptor agonist call,[8],inactive
same,odorant receptor agonist call,[9],inactive
CCCCCC1=C(C)CCC1=O,odorant receptor agonist call,[1],inactive
same,odorant receptor agonist call,[2],inactive
same,odorant receptor agonist call,[3],inactive
same,odorant receptor agonist call,[4],active
same,odorant receptor agonist call,[5],inactive
same,odorant receptor agonist call,[6],inactive
same,odorant receptor agonist call,[7],inactive
same,odorant receptor agonist call,[8],active
same,odorant receptor agonist call,[9],inactive
same,odorant receptor agonist call,[10],inactive
C=C1C2CCC(C2)C1(C)C (centres undefined),odorant receptor agonist call,[2],inactive
same,odorant receptor agonist call,[6],inactive
same,odorant receptor agonist call,[8],inactive
same,odorant receptor agonist call,[10],inactive
CC(=O)OCc1ccc2c(c1)OCO2,odorant receptor agonist call,[2],inactive
same,odorant receptor agonist call,[6],inactive
same,odorant receptor agonist call,[8],inactive
same,odorant receptor agonist call,[10],inactive
CCCCCOC(=O)CCCCC,odorant receptor agonist call,[1],inactive
same,odorant receptor agonist call,[2],inactive
same,odorant receptor agonist call,[3],inactive
same,odorant receptor agonist call,[4],inactive
same,odorant receptor agonist call,[5],inactive
same,odorant receptor agonist call,[6],inactive
same,odorant receptor agonist call,[7],inactive
same,odorant receptor agonist call,[8],inactive
same,odorant receptor agonist call,[9],inactive
same,odorant receptor agonist call,[10],inactive
